In ChEMBL document CHEMBL3611973, “Synthesis and biological evaluation of a novel betulinic acid derivative as an inducer of apoptosis in human colon carcinoma cells (HT-29)” (Eur J Med Chem, 2015):

Experiments:
MCF7 = test: Cytotoxic activity against human MCF7 cells assessed as cell growth inhibition after 48 hrs by MTT assay; format: functional, cell-based; details: MCF7, 48 h
Method in brief: (§1)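 Log-phase cells (1.25-2.5×10^4/100 µl; RPMI 1640, HepG2 in high-glucose DMEM, 10% FBS) given compound in DMSO (final <0.1%), 0-50 µM, 48 h, 37 °C, 5% CO2. MTT 4 h, DMSO solubilization, OD 540 nm minus background; viability relative to untreated; IC50 by graphical extrapolation, ≥3 experiments in duplicate.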

HT-29 = test: Cytotoxic activity against human HT-29 cells assessed as cell growth inhibition after 48 hrs by MTT assay; format: functional, cell-based; details: HT-29, 48 h; method in brief: as §1
Jurkat = test: Cytotoxic activity against human Jurkat cells assessed as cell growth inhibition after 48 hrs by MTT assay; format: functional, cell-based; method in brief: as §1
PBMC = test: Cytotoxic activity against human PBMC cells assessed as cell growth inhibition after 48 hrs by MTT assay; format: cell-based; method in brief: as §1
HepG2 = test: Cytotoxic activity against human HepG2 cells assessed as cell growth inhibition after 48 hrs by MTT assay; format: functional, cell-based; details: HepG2, 48 h; method in brief: as §1
U-937 = test: Cytotoxic activity against human U937 cells assessed as cell growth inhibition after 48 hrs by MTT assay; format: functional, cell-based; details: U-937, 48 h; method in brief: as §1

Structure (SMILES)	IC50 (MCF7)	IC50 (HT-29)	IC50 (Jurkat)	IC50 (PBMC)	IC50 (HepG2)	IC50 (U-937)
C=C(C)[C@@H]1CC[C@]2(C(=O)O)CC[C@]3(C)[C@H](CC[C@@H]4[C@@]5(C)CC[C@H](OC(=O)Cn6ccnn6)C(C)(C)[C@@H]5CC[C@]43C)[C@@H]12	> 50 µM	> 50 µM	> 50 µM	> 50 µM	> 50 µM	> 50 µM
C=C(C)[C@@H]1CC[C@]2(C(=O)O)CC[C@]3(C)[C@H](CC[C@@H]4[C@@]5(C)CC[C@H](OC(=O)Cn6cc(CO[C@@H]7[C@H]8OC(C)(C)O[C@H]8O[C@@H]7[C@H](O)CO)nn6)C(C)(C)[C@@H]5CC[C@]43C)[C@@H]12	> 50 µM	> 50 µM	> 50 µM		> 50 µM	> 50 µM
C=C(C)[C@@H]1CC[C@]2(C(=O)O)CC[C@]3(C)[C@H](CC[C@@H]4[C@@]5(C)CC[C@H](OC(=O)Cn6cc(-c7ccc(C(=O)OCC)cc7)nn6)C(C)(C)[C@@H]5CC[C@]43C)[C@@H]12	> 50 µM	> 50 µM	> 50 µM		> 50 µM	40.1 µM
C=C(C)[C@@H]1CC[C@]2(C(=O)O)CC[C@]3(C)[C@H](CC[C@@H]4[C@@]5(C)CC[C@H](OC(=O)Cn6cc(-c7c[nH]c(=O)[nH]c7=O)nn6)C(C)(C)[C@@H]5CC[C@]43C)[C@@H]12	> 50 µM	> 50 µM	> 50 µM		> 50 µM	> 50 µM
C=C(C)[C@@H]1CC[C@]2(C(=O)O)CC[C@]3(C)[C@H](CC[C@@H]4[C@@]5(C)CC[C@H](OC(=O)Cn6cc(-c7ccccc7)nn6)C(C)(C)[C@@H]5CC[C@]43C)[C@@H]12	> 50 µM	> 50 µM	> 50 µM	> 50 µM	> 50 µM	> 50 µM
C=C(C)[C@@H]1CC[C@]2(C(=O)O)CC[C@]3(C)[C@H](CC[C@@H]4[C@@]5(C)CC[C@H](OC(=O)Cn6cc(-c7ccc([N+](=O)[O-])cc7)nn6)C(C)(C)[C@@H]5CC[C@]43C)[C@@H]12	45.7 µM	> 50 µM	44.8 µM	> 50 µM	42.7 µM	> 50 µM
